Assay: Toxicity liver stage against HepG2, at 10uM
Assay type: cell-based
Parameters: test concentration 10 uM, cell line HepG2-A16-CD81EGFP
Conditions: human, HepG2-A16-CD81EGFP cells; read-out: INHIBITION
How it was run: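 Uninfected HepG2-A16-CD81EGFP cells, 3 × 10^3 per well, 1536-well, plated on prespotted compound at 10 μM final, parasite-free screening media added to match infected plates; puromycin 10 μM positive, DMSO 0.5% negative; run in parallel with 48 h PbLuc assay at 37 °C, 5% CO2; viability by CellTiter-Glo luminescence, normalized to controls.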

SMILES | cytotoxicity at 10 µM [%]
CC(C)Oc1cccc(C(=O)C2CCCN(C(=O)c3ccoc3)C2)c1 (stereo not drawn) | 1.43
CS(=O)(=O)c1ccc(-c2c[nH]c([C@@H]3COCCN3)n2)cc1 | 5.29
COCC(=O)Nc1ccc(-c2noc([C@@H]3CCCN3C)n2)cn1 | 6.65
O=C(Nc1ccc2c(c1)OCCO2)N1CCCC1c1ccco1 (stereo not drawn) | 8.2
COCCc1noc(C2CCN(C(=O)Nc3cccs3)CC2)n1 | -10.6
c1ccc(N2CCc3ncnc(C4CC4)c3CC2)nc1 | -157
Cn1c2c(c(=O)n1C)CN(C(=O)c1ccsc1)CCC2 | 5.04
COCC1Cn2nnc(-c3cnn(C)c3)c2CN1Cc1ccc(C)o1 (stereo not drawn) | 4.82
CCOCC(=O)N1CCCn2c(CN3CCCCC3)nnc2C1 | -110
Cc1ccccc1OCC(=O)N1CC[C@]2(C[C@@H](OCC3CC3)CO2)C1 | 3.1
O=S(=O)(C1CC1)N1CCC2(CC1)CC(Oc1ccccn1)CO2 (stereo not drawn) | -139
CC(C)C(NC(=O)Cn1nc2c(cc1=O)CCCC2)C(=O)O (stereo not drawn) | 7.63
COCCC(=O)N1CCC2(CC1)CN(S(C)(=O)=O)Cc1ccccc1O2 | 3.73
O=C(c1cccnc1)N1CCCC1c1cc[nH]n1 (stereo not drawn) | -26.5
O=C(CCn1c(C(F)F)cc2cccnc21)NC1CCCC1 | -40.5
Cn1nccc1C(=O)N1Cc2cc(Cl)ccc2OC2(CCOCC2)C1 | 19.7
O=C(Cc1ccsc1)N1CCC(c2noc(-c3ccncc3)n2)CC1 | -22.1
NC(=O)CN1CCCC(CCCc2ccccn2)(C(N)=O)C1 (stereo not drawn) | -23.5
O=C(Cc1ccsc1)N1CCC(c2n[nH]c3nccnc23)CC1 | -10.6
COc1ccccc1CC(C)N(C)CCS(C)(=O)=O (stereo not drawn) | 7.57
CC(NCCCn1ccnc1)c1ccc(N2CCCS2(=O)=O)cc1 (stereo not drawn) | -7.49
CCc1noc(C(C)N2CCc3c(ncn3C3CC3)C2)n1 (stereo not drawn) | 4.36
COc1ccc(C(NC(=O)c2cccc[n+]2[O-])C2CC2)cc1 (stereo not drawn) | 7.12

SMILES | cytotoxicity at 10 µM [%]
CCn1cc(S(=O)(=O)NCc2ccnc(-n3ccnc3)c2)cn1 | -1.78
O=C(NCC1CCS(=O)(=O)C1)N(Cc1ccncc1)C1CC1 (stereo not drawn) | -138
Cc1cnn(CCNCC(=O)N2CCN(c3ccccn3)CC2)c1 | 1.22
NC(=O)CSCCC(=O)NCC1CC1 | 6.2
CSCc1ccc(CNCCCN2CCOCC2)o1 | 5.81
CCNC(=O)CCC(=O)NC(C)Cc1ccccc1Br (stereo not drawn) | -4.99
CC(Nc1ccc(N2C(=O)CCCC2=O)cc1)c1ccc(C#N)cc1 (stereo not drawn) | 8.71
CCOCC(=O)Nc1ncc(I)cc1C | -4.76
Cc1ccc(NC2CCN(C(=O)CCCc3ccccn3)CC2)cc1 | 13.3
Cc1ccc(C(=O)Nc2ccn(CCC(N)=O)n2)cc1 | 2.42
CCC(CO)NC(=O)NCc1cc(C#N)ccc1F (stereo not drawn) | -1.22
N#Cc1cccc(CN2C(=O)c3ccccc3CS2(=O)=O)c1 | -2.14
Cn1cnnc1CCNC(=O)c1ccccc1OC1CCC1 | -2.94
CN(C)CCn1ccc2ccc(NC(=O)c3ccncc3F)cc21 | -1.53
CC(C)OCCN1CCN(C(=O)c2cc(-n3cccn3)ccn2)CC1 | -0.158
Cc1nc(-c2ccccc2)ccc1C(=O)N1CCn2c(C)nnc2C1 | 4.01
CCc1nnc2ccc(NCC3(O)CCOCC3)nn12 | -0.439
CC(C)c1cnc(CN2C(=O)CC3(CCSC3)C2=O)o1 (stereo not drawn) | 17.2
CC(C)(C)c1cnc(CN2C(=O)CC3(CCSC3)C2=O)o1 (stereo not drawn) | 7.28
CCc1nc(CC(=O)NC(C#N)CC(C)C)cs1 (stereo not drawn) | 9.17
Cc1nnc(CN(Cc2ccccc2Cl)C2CCCC2)o1 | 0.256
Cn1cc(CC(CNC(=O)Nc2cccc(Cl)c2)C(N)=O)cn1 (stereo not drawn) | -15.5
Cc1cccc2c1OCCCC2NCc1nccn1Cc1ccccc1 (stereo not drawn) | 1.38

SMILES | cytotoxicity at 10 µM [%]
OCc1ccncc1NCc1cnc(-c2ccccn2)s1 | -17.4
CC(Cn1cccn1)NC(=O)N(C)Cc1ccsc1 (stereo not drawn) | -3.81
CNC(=O)NC(=O)CN(Cc1ccc(C#N)cc1)Cc1cccc(F)c1 | 5.51
O=C(Nc1ccc(-n2cccn2)c(F)c1)C1CCN(C(=O)C2CC2)CC1 | 1.48
COc1cccc(COCC(=O)NC(C)c2nnc3n2CCC3)c1 (stereo not drawn) | -3.36
Cn1ncnc1NCc1ccc(Cl)cc1 | -4.43
Cc1nncn1CCNC(=O)C(C)(C)c1cccc(C(F)(F)F)c1 | 8.63
Cc1ccc(C2COCCN2C(=O)c2ccc(N(C)C)cc2)o1 (stereo not drawn) | 4
CCc1cc(NCC(O)CN2CCCCC2)n2ncnc2n1 (stereo not drawn) | -7.45
Cc1nc(C)n(CC2CCCN(Cc3nnc(-c4ccco4)o3)C2)n1 (stereo not drawn) | -8.33
O=C(NCc1cc[nH]n1)NC1CCCN(c2ncccn2)C1 (stereo not drawn) | -2.26
Nc1ncc(C(=O)N2CCC(O)(CO)CC2)c(-c2ccccc2)n1 | -144
CNC(=O)CCN1CCC(c2nnc(Cn3cccn3)n2C2CC2)CC1 | 1.53
CCC(CO)N(Cc1ccco1)C(=O)c1ccccc1SC (stereo not drawn) | 6.41
COCC(C)N1CCc2onc(-c3ccc(C(F)(F)F)cc3)c2C1 (stereo not drawn) | -6.45
CCC1(O)CCCN(c2nc(-c3ccccn3)nc3c2c(C)nn3C)C1 (stereo not drawn) | 3.11
CCc1ccccc1CN1CCC(N2CCCC2=O)CC1 | -2.53
O=C(c1cc2c(s1)CCCCC2)N1CCC(c2ncc[nH]2)CC1 | 15.7
CCOC(=O)N[C@H]1C[C@@H](C(=O)NCc2cccc(Cl)c2)N(C)C1 | -3.89
CN(Cc1ccc2c(c1)OCO2)C(=O)c1ccc(C2CCCO2)s1 (stereo not drawn) | 5.6
CC[C@H]1CN(C(=O)c2cccc(-n3cnnc3)n2)CC[C@@]1(C)O | 3.66
Cc1cc2cccc(NC(=O)N3CCC(N(C)C)C3)c2o1 (stereo not drawn) | 1.97
CCN(Cc1nccn1C)C(=O)c1ccc(NCCc2c[nH]cn2)nc1 | -2.5

SMILES | cytotoxicity at 10 µM [%]
O=C(c1cscn1)N1CCC(Cn2cc(-c3ccsc3)nn2)CC1 | 0.259
CN(C(=O)c1ccc2c(c1)nc(N1CC[C@H](O)C1)n2C)C1CCSCC1 | -13
COc1cccc(OCCNS(C)(=O)=O)c1 | 13
O=C(CCC(F)(F)F)N1CCCC(c2ncc[nH]2)C1 (stereo not drawn) | 2.14
CC(C)N(C)CC(=O)N1CCCC(c2ccc(C(=O)O)cc2)C1 (stereo not drawn) | -6.09
CSc1cccc(CN(C)C(=O)C2CC(=O)N(CCN(C)C)C2)c1 (stereo not drawn) | -16.5
COc1ccc(S(=O)(=O)NC(=O)COC2CCCC2)cc1 | -2.55
Cc1nc(C)n(CC2CCCN(Cc3ncc(C(C)(C)C)o3)C2)n1 (stereo not drawn) | -5.95
CC(C)c1nccc(N2CCN(CC(=O)N3CCOCC3)CC2)n1 | -8.68
CCN(CC1CCOC1)C(=O)c1ccccc1S(=O)(=O)CC (stereo not drawn) | -2.15
Cc1ccc(F)cc1NS(=O)(=O)c1cc2c(c(C(=O)O)c1)OCCO2 | -3.88
O=C(Nc1cccc(CNCc2ccccn2)c1)C1CCCC1 | -7.63
Cc1cc(NC(=O)CN2CCN(c3nc(C)cs3)C(C)C2)on1 (stereo not drawn) | -1.81
c1ncn(CC2CCCN(Cc3nnc(C4CC4)o3)C2)n1 (stereo not drawn) | -14.5
CCOc1ncccc1NC(=O)NCC(C)O (stereo not drawn) | -5.68
CC(C)c1cnc(CN(C)C2CCN(CCc3cnn(C)c3)C2)o1 (stereo not drawn) | -7.12
CC(O)CN1CCN(C(=O)c2sccc2C2CC2)CC1 (stereo not drawn) | 1.83
CCc1n[nH]c(C2CN(C(=O)c3cncnc3CC)CCO2)n1 (stereo not drawn) | -5.65
O=C(CCc1nccs1)N1CCCC(n2ccnc2)C1 (stereo not drawn) | -16
COCCc1noc(CN2CCCC(Cn3cncn3)C2)n1 (stereo not drawn) | -2.55
O=C(c1cccc2c1OCCO2)N1CCCC(n2cccn2)C1 (stereo not drawn) | -3.73
Cc1ncsc1C(=O)N1CCCC1c1c(C)nn(C)c1Cl (stereo not drawn) | -1.9
N#Cc1cc(NS(=O)(=O)c2cc(C(=O)O)cc(Cl)c2Cl)ccc1F | -1.37

SMILES | cytotoxicity at 10 µM [%]
Cc1nn(C)c(C)c1C1COCCN1C(=O)c1n[nH]c2ccccc12 (stereo not drawn) | -8.72
O=C(NCCNc1ncccn1)C1CCN(c2ncccn2)CC1 | -7.67
c1ccc(CNC2CCc3ncnn3C2)nc1 (stereo not drawn) | -6.69
Cc1ncc(CNC(=O)N(C)C2CCN(c3ccccc3)C2=O)s1 (stereo not drawn) | -14.7
CN(C)c1ncccc1CNC(=O)N1CCCC1c1ccsc1 (stereo not drawn) | -6.33
Cc1cnn(C2CCCN(C(=O)Cc3ccc(-n4cccn4)cc3)C2)c1 (stereo not drawn) | 2.55
COc1ccc(OC)c(NC(=O)NCC(O)c2ccc(F)c(F)c2)c1 (stereo not drawn) | 0.746
Cc1ccc(NC2CCN(C(=O)Cc3ccc(C#N)cc3)CC2)nn1 | -6.83
O=C(C1CC1)N1CC2(CCNCC2)C1 | -0.832
O=C(c1cc(C2CCCCN2CCO)n[nH]1)N1CCOCC1 (stereo not drawn) | -24.5
Cc1nc(CN2CCC3(CCCN(Cc4cnn(C)c4)C3)C2=O)cs1 (stereo not drawn) | -5.74
COCC1c2c(cnn2CC2CC2)CCN1Cc1cccs1 (stereo not drawn) | -6.61
Cc1cc(CN2CCC3(CC2)CC(Nc2ncccn2)CO3)nn1C (stereo not drawn) | -1.84
c1cnc(NCc2noc3c2CN(CCN2CCCC2)CC3)nc1 | -7.36
CC(=O)N1[C@H](CN(C)C)C[C@@H]2CN(c3ncc(F)cn3)CC[C@@H]21 | 5.56
O=C(c1ncccn1)N1CC[C@H]2OCC[C@@]2(COc2ccccn2)C1 | -146
CN1CCN(C(=O)[C@H]2C[C@@H]3CN(c4ncc(F)cn4)C[C@@H]3N2C)CC1 | -136
Cn1cnc2c1C(COCC1CCOCC1)CN(C1CCOCC1)C2 (stereo not drawn) | -4.22
CC(C)Nc1ncnc2c1CCN(C(=O)NCc1cccnc1)CC2 | -150
COC(=O)Cn1c(=O)[nH]c2cn(-c3ccc(C)cc3)c(=O)n21 | 0.413
O=C(NCC1(COc2cnccn2)C[C@@H](O)[C@@H](O)C1)C1CCOCC1 (stereo partly drawn) | -2.48

Reference: ChEMBL document CHEMBL4513216, “Probing the Open Global Health Chemical Diversity Library for Multistage-Active Starting Points for Next-Generation Antimalarials” (ACS Infect Dis, 2020)
